Reference: ChEMBL document CHEMBL2069282, “Sugar-modified derivatives of cytostatic 7-(het)aryl-7-deazaadenosines: 2'-C-methylribonucleosides, 2'-deoxy-2'-fluoroarabinonucleosides, arabinonucleosides and 2'-deoxyribonucleosides” (Bioorg Med Chem, 2012)

System: Hepatitis C virus
Assay: Antiviral activity against Hepatitis C virus subtype 1a replicons infected in human HuH7 cells assessed as reduction in viral RNA levels by Rt-PCR
Assay type: functional, organism-based, Hepacivirus hominis
Conditions: Huh-7

Row | EC50 [µM] | SMILES
1 | 37.8 | Nc1ncnc2c1c(-c1ccsc1)cn2[C@@H]1O[C@H](CO)[C@@H](O)[C@@H]1O
2 | 11.1 | Nc1ncnc2c1c(-c1ccco1)cn2[C@H]1C[C@H](O)[C@@H](CO)O1
3 | 7.58 | Nc1ncnc2c1c(-c1cccs1)cn2[C@H]1C[C@H](O)[C@@H](CO)O1
4 | 24 | Nc1ncnc2c1c(-c1ccoc1)cn2[C@H]1C[C@H](O)[C@@H](CO)O1
5 | 11.4 | Nc1ncnc2c1c(-c1ccsc1)cn2[C@H]1C[C@H](O)[C@@H](CO)O1

Row | SMILES | EC50 [µM]
6 | C#Cc1cn([C@@H]2O[C@H](CO)[C@@H](O)[C@@H]2O)c2ncnc(N)c12 | 1.54

System: not listed separately
Assay: Cytotoxicity against human HeLaS3 cells incubated for 3 days by XTT assay
Assay type: functional, cell-based
Conditions: HeLa S3, 72 h
Procedure, shortened: (§1)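 Cell viability read by a metabolic XTT tetrazolium method after 3-day incubation of cells with compound. Values are from 2–4 independent experiments.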

Row | SMILES | IC50 [µM]
7 | Nc1ncnc2c1c(-c1ccsc1)cn2[C@@H]1O[C@H](CO)[C@@H](O)[C@@H]1O | 7.03
8 | C#Cc1cn([C@@H]2O[C@H](CO)[C@@H](O)[C@@H]2O)c2ncnc(N)c12 | 3.77

System: HL-60
Assay: Cytotoxicity against human HL60 cells incubated for 3 days by XTT assay
Assay type: functional, cell-based
Conditions: HL-60, 72 h
Procedure, shortened: as §1

Row | SMILES | IC50 [µM]
9 | Nc1ncnc2c1c(-c1ccsc1)cn2[C@@H]1O[C@H](CO)[C@@H](O)[C@@H]1O | 13
10 | C#Cc1cn([C@@H]2O[C@H](CO)[C@@H](O)[C@@H]2O)c2ncnc(N)c12 | > 10

System: not listed separately
Assay: Selectivity index, ratio of CC50 for human HuH7 cells to EC50 for Hepatitis C virus subtype 1a replicons
Assay type: toxicity, cell-based, Huh-7
Conditions: read-out: Ratio CC50/EC50

Row | SMILES | selectivity ratio
11 | C[C@@]1(O)[C@H](O)[C@@H](CO)O[C@H]1n1cc(-c2ccco2)c2c(N)ncnc21 | < 10
12 | C[C@@]1(O)[C@H](O)[C@@H](CO)O[C@H]1n1cc(-c2cccs2)c2c(N)ncnc21 | < 10
13 | Nc1ncnc2c1c(-c1ccsc1)cn2[C@@H]1O[C@H](CO)[C@@H](O)[C@@H]1O | < 10
14 | C#Cc1cn([C@@H]2O[C@H](CO)[C@@H](O)[C@@H]2O)c2ncnc(N)c12 | < 10
15 | Nc1ncnc2c1c(-c1ccco1)cn2[C@H]1C[C@H](O)[C@@H](CO)O1 | < 10
16 | Nc1ncnc2c1c(-c1cccs1)cn2[C@H]1C[C@H](O)[C@@H](CO)O1 | < 10
17 | Nc1ncnc2c1c(-c1ccoc1)cn2[C@H]1C[C@H](O)[C@@H](CO)O1 | < 10
18 | Nc1ncnc2c1c(-c1ccsc1)cn2[C@H]1C[C@H](O)[C@@H](CO)O1 | < 10

System: Hepatitis C virus
Assay: Antiviral activity against Hepatitis C virus subtype 1b replicons infected in human HuH7 cells assessed as reduction in viral RNA levels by Rt-PCR
Assay type: functional, organism-based, Hepacivirus hominis
Conditions: genotype 1b, Huh-7

Row | EC50 [µM] | SMILES
19 | 8.96 | C[C@@]1(O)[C@H](O)[C@@H](CO)O[C@H]1n1cc(-c2ccco2)c2c(N)ncnc21
20 | 14.2 | C[C@@]1(O)[C@H](O)[C@@H](CO)O[C@H]1n1cc(-c2cccs2)c2c(N)ncnc21
21 | 34 | Nc1ncnc2c1c(-c1ccsc1)cn2[C@@H]1O[C@H](CO)[C@@H](O)[C@@H]1O
22 | 4.16 | Nc1ncnc2c1c(-c1ccco1)cn2[C@H]1C[C@H](O)[C@@H](CO)O1
23 | 5.16 | Nc1ncnc2c1c(-c1cccs1)cn2[C@H]1C[C@H](O)[C@@H](CO)O1
24 | 5.26 | Nc1ncnc2c1c(-c1ccoc1)cn2[C@H]1C[C@H](O)[C@@H](CO)O1
25 | 5.91 | Nc1ncnc2c1c(-c1ccsc1)cn2[C@H]1C[C@H](O)[C@@H](CO)O1

Row | SMILES | EC50 [µM]
26 | C#Cc1cn([C@@H]2O[C@H](CO)[C@@H](O)[C@@H]2O)c2ncnc(N)c12 | 1.75

System: HepG2
Assay: Cytotoxicity against human HepG2 cells incubated for 3 days by XTT assay
Assay type: functional, cell-based
Conditions: HepG2, 72 h
Procedure, shortened: as §1

Row | SMILES | IC50 [µM]
27 | Nc1ncnc2c1c(-c1ccsc1)cn2[C@@H]1O[C@H](CO)[C@@H](O)[C@@H]1O | > 15
28 | C#Cc1cn([C@@H]2O[C@H](CO)[C@@H](O)[C@@H]2O)c2ncnc(N)c12 | 9.86

System: not listed separately
Assay: Cytostatic activity against human Hs578 cells incubated for 3 days by SRB assay
Assay type: functional
Conditions: Hs578, 72 h

Row | SMILES | GI50 [µM]
29 | C[C@@]1(O)[C@H](O)[C@@H](CO)O[C@H]1n1cc(-c2ccco2)c2c(N)ncnc21 | 9.05

System: DU-145
Assay: Cytostatic activity against human DU145 cells incubated for 3 days by SRB assay
Assay type: functional
Conditions: DU-145, 72 h

Row | GI50 [µM] | SMILES
30 | 8.89 | C[C@@]1(O)[C@H](O)[C@@H](CO)O[C@H]1n1cc(-c2ccco2)c2c(N)ncnc21

System: not listed separately
Assay: Selectivity index, ratio of CC50 for human HuH7 cells to EC50 for Hepatitis C virus subtype 1b replicons
Assay type: toxicity, cell-based, Huh-7
Conditions: read-out: Ratio CC50/EC50

Row | SMILES | selectivity ratio
31 | C[C@@]1(O)[C@H](O)[C@@H](CO)O[C@H]1n1cc(-c2ccco2)c2c(N)ncnc21 | < 10
32 | C[C@@]1(O)[C@H](O)[C@@H](CO)O[C@H]1n1cc(-c2cccs2)c2c(N)ncnc21 | < 10
33 | Nc1ncnc2c1c(-c1ccsc1)cn2[C@@H]1O[C@H](CO)[C@@H](O)[C@@H]1O | < 10
34 | C#Cc1cn([C@@H]2O[C@H](CO)[C@@H](O)[C@@H]2O)c2ncnc(N)c12 | < 10
35 | Nc1ncnc2c1c(-c1ccco1)cn2[C@H]1C[C@H](O)[C@@H](CO)O1 | < 10
36 | Nc1ncnc2c1c(-c1cccs1)cn2[C@H]1C[C@H](O)[C@@H](CO)O1 | < 10
37 | Nc1ncnc2c1c(-c1ccoc1)cn2[C@H]1C[C@H](O)[C@@H](CO)O1 | < 10
38 | Nc1ncnc2c1c(-c1ccsc1)cn2[C@H]1C[C@H](O)[C@@H](CO)O1 | < 10

System: HCT-116
Assay: Cytostatic activity against human HCT116 cells incubated for 3 days by SRB assay
Assay type: functional
Conditions: HCT-116, 72 h

Row | GI50 [µM] | SMILES
39 | > 10 | C[C@@]1(O)[C@H](O)[C@@H](CO)O[C@H]1n1cc(-c2ccco2)c2c(N)ncnc21

System: NCI-H23
Assay: Cytostatic activity against human NCI-H23 cells incubated for 3 days by SRB assay
Assay type: functional
Conditions: NCI-H23, 72 h

Row | GI50 [µM] | SMILES
40 | 6.08 | C[C@@]1(O)[C@H](O)[C@@H](CO)O[C@H]1n1cc(-c2ccco2)c2c(N)ncnc21

System: CCRF-CEM
Assay: Cytotoxicity against human CCRF-CEM cells incubated for 3 days by XTT assay
Assay type: functional, cell-based
Conditions: 72 h
Procedure, shortened: as §1

Row | SMILES | IC50 [µM]
41 | Nc1ncnc2c1c(-c1ccsc1)cn2[C@@H]1O[C@H](CO)[C@@H](O)[C@@H]1O | 3.1
42 | C#Cc1cn([C@@H]2O[C@H](CO)[C@@H](O)[C@@H]2O)c2ncnc(N)c12 | > 10

System: not listed separately
Assay: Toxicity against human HuH7 cells incubated for 3 days by CellTiter 96 AQueous One Solution cell proliferation assay
Assay type: cell-based, Huh-7
Conditions: not given

Row | SMILES | CC50 at 72 h [µM]
43 | C[C@@]1(O)[C@H](O)[C@@H](CO)O[C@H]1n1cc(-c2ccco2)c2c(N)ncnc21 | 49.6
44 | C[C@@]1(O)[C@H](O)[C@@H](CO)O[C@H]1n1cc(-c2cccs2)c2c(N)ncnc21 | 48.1
45 | Nc1ncnc2c1c(-c1ccsc1)cn2[C@@H]1O[C@H](CO)[C@@H](O)[C@@H]1O | > 44
46 | C#Cc1cn([C@@H]2O[C@H](CO)[C@@H](O)[C@@H]2O)c2ncnc(N)c12 | 17.4
47 | Nc1ncnc2c1c(-c1ccco1)cn2[C@H]1C[C@H](O)[C@@H](CO)O1 | > 44
48 | Nc1ncnc2c1c(-c1cccs1)cn2[C@H]1C[C@H](O)[C@@H](CO)O1 | > 44
49 | Nc1ncnc2c1c(-c1ccoc1)cn2[C@H]1C[C@H](O)[C@@H](CO)O1 | > 44
50 | Nc1ncnc2c1c(-c1ccsc1)cn2[C@H]1C[C@H](O)[C@@H](CO)O1 | > 44
